Assay results published in ChEMBL document CHEMBL4371003, “Discovery of Novel Dual Mechanism of Action Src Signaling and Tubulin Polymerization Inhibitors (KX2-391 and KX2-361)” (J Med Chem, 2018).
pIC50: −log10 of the molar value.

How the values were obtained:
[1] = system: HT-29; experiment: Antiproliferative activity against human HT-29 cells in presence of 1.5% FCS by BrdU incorporation assay; type: functional, cell-based
[2] = Oral bioavailability in mouse; type: ADME, organism-based; settings: in vivo
[3] = system: HT-29; experiment: Antiproliferative activity against human HT-29 cells; type: functional
[4] = Antiproliferative activity against human PC3MLN4 cells; type: functional
[5] = system: MOLT-4; experiment: Antiproliferative activity against human MOLT4 cells; type: functional
[6] = system: Jurkat; experiment: Antiproliferative activity against human Jurkat cells; type: functional
[7] = system: SW-620; experiment: Antiproliferative activity against human SW620 cells; type: functional; settings: for GI50: Homo sapiens, SW-620
[8] = system: NCI-H226; experiment: Antiproliferative activity against human NCI-H226 cells; type: functional; settings: for GI50: Homo sapiens, NCI-H226
[9] = system: SW1088; experiment: Antiproliferative activity against human SW1088 cells; type: functional
[10] = system: NCI-H460; experiment: Antiproliferative activity against human H460 cells; type: functional; settings: for GI50: Homo sapiens, NCI-H460
[11] = system: SK-N-MC; experiment: Antiproliferative activity against human SK-N-MC cells; type: functional
[12] = system: U-118-MG; experiment: Antiproliferative activity against human U118MG cells; type: functional
[13] = system: T98G; experiment: Antiproliferative activity against human T98G cells; type: functional
[14] = system: SK-N-FI; experiment: Antiproliferative activity against human SK-N-FI cells; type: functional
[15] = system: GL261; experiment: Antitumor activity against mouse GL261 cells implanted in mouse assessed as incidence of long term survival (>100 days) at 30 mg/kg, po qd relative to control; type: functional
[16] = system: LN-18; experiment: Antiproliferative activity against human LN18 cells; type: functional
[17] = Oral bioavailability in mouse at 20 mg/kg; type: ADME, organism-based; settings: in vivo
[18] = system: GL261 (Mus musculus); experiment: Antiproliferative activity against mouse GL261 cells
[19] = system: Daoy; experiment: Antiproliferative activity against human DaOY cells; type: functional
[20] = target: Proto-oncogene tyrosine-protein kinase Src (Mus musculus, UniProt P05480); experiment: Inhibition of Src autophosphorylation in mouse GL261 cells; type: cell-based
Sequence of Proto-oncogene tyrosine-protein kinase Src (Mus musculus, UniProt P05480) (P05480 2-535 limits assumed): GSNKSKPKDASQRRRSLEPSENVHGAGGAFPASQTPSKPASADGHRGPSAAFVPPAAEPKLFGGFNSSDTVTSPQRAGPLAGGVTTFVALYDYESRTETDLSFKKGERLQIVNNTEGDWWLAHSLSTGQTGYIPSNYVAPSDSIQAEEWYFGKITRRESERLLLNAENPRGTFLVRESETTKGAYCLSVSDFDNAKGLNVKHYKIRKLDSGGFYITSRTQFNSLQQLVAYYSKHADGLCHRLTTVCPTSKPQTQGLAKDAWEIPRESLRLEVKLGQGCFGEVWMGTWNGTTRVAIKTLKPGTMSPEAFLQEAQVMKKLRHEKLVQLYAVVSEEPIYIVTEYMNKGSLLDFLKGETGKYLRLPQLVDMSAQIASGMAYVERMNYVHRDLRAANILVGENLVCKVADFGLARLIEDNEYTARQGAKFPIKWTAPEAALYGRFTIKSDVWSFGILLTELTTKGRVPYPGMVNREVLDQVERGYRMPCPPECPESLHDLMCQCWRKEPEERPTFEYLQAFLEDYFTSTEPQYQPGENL

[21] = Half life in mouse; type: ADME, organism-based; settings: in vivo
[22] = Antiproliferative activity against human U373 cells; type: functional, U-373MG ATCC; settings: U373 MG
[23] = target: T1, Proto-oncogene tyrosine-protein kinase Src (Homo sapiens, UniProt P12931); experiment: Inhibition of Src (unknown origin)
T1 sequence (P12931 2-536 limits assumed): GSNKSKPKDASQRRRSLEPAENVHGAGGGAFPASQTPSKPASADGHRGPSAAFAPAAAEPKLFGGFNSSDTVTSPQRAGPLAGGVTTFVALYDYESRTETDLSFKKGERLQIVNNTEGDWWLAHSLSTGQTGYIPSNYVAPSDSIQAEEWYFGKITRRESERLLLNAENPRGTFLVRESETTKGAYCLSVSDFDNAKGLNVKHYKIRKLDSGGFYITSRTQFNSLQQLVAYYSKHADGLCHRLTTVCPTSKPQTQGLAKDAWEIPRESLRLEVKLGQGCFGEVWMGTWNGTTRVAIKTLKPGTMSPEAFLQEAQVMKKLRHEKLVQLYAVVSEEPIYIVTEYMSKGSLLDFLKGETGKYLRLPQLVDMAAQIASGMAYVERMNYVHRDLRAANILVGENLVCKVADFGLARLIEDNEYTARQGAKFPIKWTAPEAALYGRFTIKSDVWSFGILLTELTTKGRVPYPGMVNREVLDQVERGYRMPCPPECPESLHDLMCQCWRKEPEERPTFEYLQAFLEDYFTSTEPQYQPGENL

[24] = system: U-87 MG; experiment: Antiproliferative activity against human U87 cells; type: functional, U-87MG ATCC
[25] = system: U138-MG; experiment: Antiproliferative activity against human U138MG cells; type: functional
[26] = Ratio of AUC in brain to plasma of mouse at 20 mg/kg, po; type: ADME, organism-based; settings: brain and plasma, read-out: Ratio AUC
[27] = system: MES-SA/Dx5; experiment: Antiproliferative activity against human MES-SA/Dx5 cells; type: functional
[28] = system: NCI/ADR-RES; experiment: Antiproliferative activity against human NCI/ADR-RES cells; type: functional
[29] = Drug absorption in po dosed dog; type: ADME, organism-based, Canis lupus familiaris; settings: in vivo, read-out: Drug absorption
[30] = system: SK-OV-3; experiment: Antiproliferative activity against human SKOV3 cells; type: functional
[31] = system: K562; experiment: Antiproliferative activity against human K562 cells; type: functional
[32] = Cmax in AML patient at 120 mg, po qd; type: ADME, organism-based; set-up: dose 120 mg, route oral; settings: human, in vivo
In short: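 Phase 1b study in elderly advanced AML patients with repeated once-daily oral dosing; plasma and bone-marrow drug concentrations measured.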

[33] = system: Bcr/Abl fusion protein (Homo sapiens), P00519+P11274 [E255K]
[34] = Half life in solid tumor patient at 40 mg, po during phase 1 clinical trial; type: ADME, organism-based; settings: human, in vivo
[35] = organism: Homo sapiens; experiment: Inhibition of SRC 527F mutant (unknown origin) expressed in mouse SYF cells assessed as inhibition of cell growth in presence of 10% FCS; type: cell-based
[36] = Cmax in CRPC patient at 40 mg, po BID during phase 2 trial by LC-MS analysis; type: ADME, organism-based; set-up: dose 40 mg, route oral; settings: human, in vivo
[37] = Cmax in solid tumor patient at 80 mg, po BID during phase 1 clinical trial; type: ADME, organism-based; set-up: dose 80 mg, route oral; settings: human, in vivo
In short: (§1)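 Phase 1 trial in late-stage solid tumor patients: continuous twice-daily oral dosing, first in 4-week cycles of 3 weeks on and 1 week off, later without the off week. Plasma PK (Cmax, Tmax, half-life, Vz/F) recorded at each dose level; Cmax given in ng/ml and nM.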

[38] = Half life in rat; type: ADME; settings: in vivo
[39] = system: A549; experiment: Antiproliferative activity against human A549 cells; type: functional
[40] = system: HT-29; experiment: Antiproliferative activity against human HT-29 cells in presence of 0.5% FCS; type: functional, cell-based
[41] = target: BCR/ABL1 (Mus musculus) (UniProt P00520+Q6PAJ1); settings: Homo sapiens
[42] = target: Bcr/Abl fusion protein (Homo sapiens, UniProt P00519); experiment: Inhibition of BCR/ABL (unknown origin); type: protein assay
Sequence of Bcr/Abl fusion protein (P00519 whole entry, the tested form may be a part): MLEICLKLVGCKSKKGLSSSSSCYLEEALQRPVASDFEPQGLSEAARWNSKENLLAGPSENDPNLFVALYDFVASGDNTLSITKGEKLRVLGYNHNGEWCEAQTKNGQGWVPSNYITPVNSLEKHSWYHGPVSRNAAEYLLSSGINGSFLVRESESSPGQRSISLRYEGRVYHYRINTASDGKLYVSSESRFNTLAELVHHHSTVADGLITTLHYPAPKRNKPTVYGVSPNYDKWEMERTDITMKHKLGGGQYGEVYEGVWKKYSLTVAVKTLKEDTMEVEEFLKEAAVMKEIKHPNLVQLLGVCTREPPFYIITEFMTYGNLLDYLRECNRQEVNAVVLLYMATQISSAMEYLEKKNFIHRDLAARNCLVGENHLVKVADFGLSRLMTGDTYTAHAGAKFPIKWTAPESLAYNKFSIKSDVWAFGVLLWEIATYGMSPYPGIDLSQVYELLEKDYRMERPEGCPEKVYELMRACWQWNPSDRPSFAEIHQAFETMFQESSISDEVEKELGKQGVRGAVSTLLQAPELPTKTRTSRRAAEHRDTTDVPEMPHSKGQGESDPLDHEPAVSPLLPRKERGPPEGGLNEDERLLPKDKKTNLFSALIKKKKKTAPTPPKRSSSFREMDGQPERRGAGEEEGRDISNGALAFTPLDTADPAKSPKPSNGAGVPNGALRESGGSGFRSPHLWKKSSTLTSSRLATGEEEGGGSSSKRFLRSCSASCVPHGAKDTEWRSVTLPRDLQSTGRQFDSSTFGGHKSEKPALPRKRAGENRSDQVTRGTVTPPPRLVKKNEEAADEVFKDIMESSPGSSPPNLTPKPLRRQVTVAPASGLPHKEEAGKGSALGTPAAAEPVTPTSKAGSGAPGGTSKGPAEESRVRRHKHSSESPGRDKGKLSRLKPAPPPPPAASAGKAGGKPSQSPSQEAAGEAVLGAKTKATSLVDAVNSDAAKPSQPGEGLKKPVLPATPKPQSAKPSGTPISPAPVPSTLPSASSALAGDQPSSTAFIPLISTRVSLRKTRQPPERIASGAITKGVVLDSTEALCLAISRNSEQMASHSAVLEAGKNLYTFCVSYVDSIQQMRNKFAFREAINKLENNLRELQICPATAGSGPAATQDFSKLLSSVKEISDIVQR
Sequence of Bcr/Abl fusion protein (P11274 whole entry, further chain, the tested form may be a part): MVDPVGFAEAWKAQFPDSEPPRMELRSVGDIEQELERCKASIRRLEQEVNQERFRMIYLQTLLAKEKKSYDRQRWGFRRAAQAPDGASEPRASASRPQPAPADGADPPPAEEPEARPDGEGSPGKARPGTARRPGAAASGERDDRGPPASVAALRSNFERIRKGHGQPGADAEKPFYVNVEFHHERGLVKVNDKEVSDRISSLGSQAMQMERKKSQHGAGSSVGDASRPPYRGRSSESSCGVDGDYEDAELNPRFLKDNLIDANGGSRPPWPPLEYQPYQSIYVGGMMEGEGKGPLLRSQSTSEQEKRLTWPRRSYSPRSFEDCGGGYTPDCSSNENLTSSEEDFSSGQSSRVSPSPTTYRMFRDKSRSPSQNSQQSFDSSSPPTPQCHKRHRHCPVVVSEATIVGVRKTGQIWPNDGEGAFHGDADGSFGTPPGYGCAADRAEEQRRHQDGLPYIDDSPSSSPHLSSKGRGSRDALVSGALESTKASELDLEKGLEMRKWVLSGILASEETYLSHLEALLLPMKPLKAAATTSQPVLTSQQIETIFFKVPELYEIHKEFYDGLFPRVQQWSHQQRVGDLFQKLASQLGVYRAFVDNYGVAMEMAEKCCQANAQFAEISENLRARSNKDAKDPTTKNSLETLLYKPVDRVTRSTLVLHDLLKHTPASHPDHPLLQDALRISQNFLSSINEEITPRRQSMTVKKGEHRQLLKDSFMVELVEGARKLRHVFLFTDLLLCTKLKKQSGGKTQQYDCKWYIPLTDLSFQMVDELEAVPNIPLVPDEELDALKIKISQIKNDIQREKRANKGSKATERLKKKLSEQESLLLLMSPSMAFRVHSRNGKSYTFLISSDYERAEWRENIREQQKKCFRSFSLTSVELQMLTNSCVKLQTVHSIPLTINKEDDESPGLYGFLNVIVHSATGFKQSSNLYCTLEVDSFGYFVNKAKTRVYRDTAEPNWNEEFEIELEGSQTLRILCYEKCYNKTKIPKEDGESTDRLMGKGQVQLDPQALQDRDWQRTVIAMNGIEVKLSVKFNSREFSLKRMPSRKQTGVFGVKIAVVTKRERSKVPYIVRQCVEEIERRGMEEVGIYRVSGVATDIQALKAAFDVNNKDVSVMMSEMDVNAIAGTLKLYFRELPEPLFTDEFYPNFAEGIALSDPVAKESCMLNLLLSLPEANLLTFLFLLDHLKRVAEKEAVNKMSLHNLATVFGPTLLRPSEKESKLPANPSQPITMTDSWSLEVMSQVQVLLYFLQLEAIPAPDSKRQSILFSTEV

[43] = Drug absorption in po dosed rat; type: ADME, organism-based; settings: in vivo, read-out: Drug absorption
[44] = Cmax in solid tumor patient at 50 mg, po BID measured during first monthly cycle during phase 1 clinical trial; type: ADME, organism-based; set-up: dose 50 mg, route oral; settings: human, in vivo; in short: as §1
[45] = system: HCT-116; experiment: Antiproliferative activity against human HCT116 cells; type: functional
[46] = Cmax in solid tumor patient at 40 mg, po during phase 1 clinical trial; type: ADME, organism-based; set-up: dose 40 mg, route oral; settings: human, in vivo; in short: as §1
[47] = system: 769-P; experiment: Antiproliferative activity against human 769-P cells; type: functional
[48] = Apparent volume of distribution in solid tumor patient at 40 mg, po during phase 1 clinical trial; type: ADME, organism-based; settings: human, in vivo, read-out: Vz/F; in short: as §1
[49] = system: RPMI-8226; experiment: Antiproliferative activity against human RPMI8226 cells; type: functional
[50] = Ratio of AUC in tumor to plasma of mouse xenografted with human HT-29 cells at 5 mg/kg, po; type: ADME, organism-based; settings: tumor and plasma, read-out: Ratio AUC
[51] = Antiproliferative activity against human PC3MM2 cells; type: functional
[52] = target: T1, Proto-oncogene tyrosine-protein kinase Src; experiment: Inhibition of human c-SRC expressed in mouse NIH/3T3 cells assessed as reduction in cell growth; type: cell-based
[53] = Drug uptake in mouse brain at 10 mg/kg, po relative to peripheral drug level; type: ADME, organism-based
In short: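 Mice dosed orally at 10 mg/kg; brain and plasma exposure measured as AUC and expressed as brain-to-plasma AUC ratio.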

[54] = target: Tyrosine-protein kinase Lyn (Homo sapiens, UniProt P07948); experiment: Inhibition of LYN (unknown origin)
Sequence of Tyrosine-protein kinase Lyn (P07948 whole entry): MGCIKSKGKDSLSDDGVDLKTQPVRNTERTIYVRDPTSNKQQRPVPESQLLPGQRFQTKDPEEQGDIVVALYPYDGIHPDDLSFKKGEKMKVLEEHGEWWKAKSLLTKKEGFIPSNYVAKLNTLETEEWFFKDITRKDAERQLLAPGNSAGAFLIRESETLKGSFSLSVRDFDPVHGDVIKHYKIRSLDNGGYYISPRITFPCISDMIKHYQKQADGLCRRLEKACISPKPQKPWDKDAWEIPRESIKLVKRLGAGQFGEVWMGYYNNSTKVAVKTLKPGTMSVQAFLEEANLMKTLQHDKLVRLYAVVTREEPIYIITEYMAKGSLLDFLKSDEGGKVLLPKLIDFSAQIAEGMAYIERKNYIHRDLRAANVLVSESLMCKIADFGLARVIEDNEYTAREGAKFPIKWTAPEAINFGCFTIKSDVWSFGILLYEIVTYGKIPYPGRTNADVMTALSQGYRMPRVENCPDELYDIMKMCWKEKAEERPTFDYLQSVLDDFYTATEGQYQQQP

[55] = Tmax in solid tumor patient at 40 mg, po during phase 1 clinical trial; type: ADME, organism-based; settings: human, in vivo
[56] = system: L3.6pl; experiment: Antiproliferative activity against human L3.6PL cells; type: functional
[57] = Half life in AML patient at 120 mg, po qd; type: ADME, organism-based; settings: human, in vivo
[58] = system: MDA-MB-231; experiment: Antiproliferative activity against human MDA-MB-231 cells; type: functional
[59] = organism: Homo sapiens; experiment: Inhibition of SRC 527F mutant (unknown origin) expressed in mouse SYF cells assessed as inhibition of cell growth in presence of 2% FCS; type: cell-based
[60] = Ratio of AUC in brain to plasma of mouse at 10 mg/kg, po; type: ADME, organism-based; settings: brain and plasma, read-out: Ratio AUC
[61] = system: Bcr/Abl fusion protein (Homo sapiens), P00519+P11274 [T315I]; settings: Mus musculus
[62] = Half life in dog; type: ADME, Canis lupus familiaris; settings: in vivo
[63] = system: KG-1; experiment: Antiproliferative activity against human KG1 cells; type: functional
[64] = system: CCRF-HSB-2; experiment: Antiproliferative activity against human CCRF-HSB2 cells; type: functional
[65] = system: Huh-7; experiment: Antiproliferative activity against human HuH7 cells; type: functional
[66] = Half life in po dosed mouse; type: ADME, organism-based; settings: in vivo
[67] = system: K-562R; experiment: Antiproliferative activity against human K562R cells; type: functional
[68] = system: RL; experiment: Antiproliferative activity against human RL cells; type: functional

## O=C(Cc1ccc(-c2ccccc2)cn1)NCc1cccc(F)c1
[1]
  pIC50: 6.47
[2]
  bioavailability: 4%

## C#CCCCN(CCOc1ccc(-c2ccc(CC(=O)NCc3ccccc3)nc2)cc1)C(=O)c1ccc(C(=O)c2ccccc2)cc1
[3]
  GI50: 28 nM
[4]
  GI50: 45 nM

## Cc1nc(Nc2ncc(C(=O)Nc3c(C)cccc3Cl)s2)cc(N2CCN(CCO)CC2)n1.O [DASATINIB]
[5]
  GI50: 644 nM
[6]
  GI50: 8 nM
[7]
  GI90: 2940 nM
  GI50: 2420 nM
[8]
  GI50: 163 nM
[9]
  GI50: 898 nM
[10]
  GI50: 90 nM

## O=C(Cc1ccc(-c2ccc(N3CCOCC3)cc2)cn1)NCc1cccc(F)c1 [KX2-361]
[11]
  GI50: 8 nM
[12]
  GI50: 29 nM
[13]
  GI50: 14 nM
[14]
  GI50: 11 nM
[2]
  bioavailability: 40%
[15]
  Activity: 30%
[16]
  GI50: 2.9 nM
[17]
  bioavailability: 40%
[18]
  GI50: 57 nM
[19]
  GI50: 16 nM
[20]
  pIC50: 7.22
[21]
  half-life: 2.5 h
[22]
  GI50: 54 nM
[23]
  pIC50: 4.17
[24]
  GI50: 76 nM
[9]
  GI50: 26 nM
[25]
  GI50: 51 nM
[26]
  Kp: 1.16

## CC(=O)O[C@H]1C(=O)[C@@]2(C)[C@H]([C@H](OC(=O)c3ccccc3)[C@]3(O)C[C@H](OC(=O)[C@H](O)[C@@H](NC(=O)c4ccccc4)c4ccccc4)C(C)=C1C3(C)C)[C@]1(OC(C)=O)CO[C@@H]1C[C@@H]2O [PACLITAXEL]
[27]
  GI50: 1800 nM
[28]
  GI50: 5940 nM

## O=C(Cc1ccc(-c2ccc(OCCN3CCOCC3)cc2)cn1)NCc1ccccc1 [TIRBANIBULIN]
[29]
  Fa: 50 to 90%
[30]
  GI50: 10 nM
[1]
  pIC50: 7.64
[5]
  GI50: 13 nM
[31]
  GI50: 13 nM
[32]
  Cmax: 218 ng/mL
[2]
  bioavailability: 49%
[33]
  GI50: 80 nM
[34]
  half-life: 4 h
[35]
  GI50: 123 nM
[36]
  Cmax: 61 ng/mL
[37]
  Cmax: 273 ng/mL
[38]
  half-life: 2 h
[39]
  GI50: 9 nM
[40]
  pIC50: 8.30
[41]
  GI50: 85 nM
[42]
  pIC50: 6.70 to 7.00
[3]
  GI50: 25 nM
[4]
  GI50: 40 nM
[43]
  Fa: 50 to 90%
[44]
  Cmax: 231 ng/mL
[27]
  GI50: 34 nM
[45]
  GI90: 195 nM
[45]; Homo sapiens, HCT-116
  GI50: 31 nM
[46]
  Cmax: 80 ng/mL
[47]
  GI50: 45 nM
[48]
  Vd/F: 681 L
[28]
  GI50: 56 nM
[49]
  GI50: 40 nM
[50]
  Kp: 1.52
[51]
  GI50: 9 nM
[52]
  GI50: 20 nM
[53]
  Drug uptake: 42%
[54]
  pIC50: 6.70 to 7.00
[6]
  GI50: 10 nM
[7]
  GI90: 903 nM
  GI50: 109 nM
[55]
  Tmax: 1 h
[56]
  GI50: 25 nM
[57]
  half-life: 2.2 h
[58]
  GI50: 20 nM
[59]
  GI50: 23 nM
[8]
  GI90: 490 nM
  GI50: 98 nM
[60]
  Kp: 0.42
[61]
  GI50: 35 nM
[23]
  pIC50: 4.34
[62]
  half-life: 8 h
[63]
  GI50: 16 nM
[64]
  GI50: 12 nM
[65]
  GI50: 9 nM
[66]
  half-life: 1 h
[67]
  GI50: 0.64 nM
[10]
  GI90: 162 nM
  GI50: 51 nM
[68]
  GI50: 19 nM
